The entries come from a sample that favours hits as a whole.
LANA-nucl inh: inhibitors of KSHV LANA-nucleosome binding, primary screen, biochemical, fluorescence polarization, FITC-LANA1-23, chicken nucleosomes; z-score (no concentration beside the values); FITC-LANA1-23 / chicken nucleosome fluorescence polarization; active compounds read low; actives 0.3% (n = 51,000); AID 720717, 2013;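 active = both repeat wells score below -2 in polarization z-score versus plate sample wells, excluding overly bright wells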
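Assay system: FITC-LANA peptide and chicken nucleosomes; input: 240 nM purified chicken nucleosomes (480 nM peptide binding sites), final; also added: 50 nM FITC-LANA1-23 probe; medium: TEN-BT buffer, pH 7.5; doses: pin-transferred compound, 100 nL; times: 10–45 min, room temperature; technique: fluorescence polarization; replication: duplicates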
Ab BasE inh: BasE siderophore enzyme inhibitors, primary screen, biochemical, Acinetobacter baumannii ATCC 17978, fluorescence polarization; inhibition, % (test concentration not listed); AID 485350, 2010; purified BasE, fluorescence polarization binding displacement; actives 0.1% (n = 84,000); in the data active = inhibition above about 25%, passing the limit was not always enough;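 note: 0% = negative plate control signal and 100% = positive plate control signal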
Starred values were filed as active, the others as inactive; . = no result given.

SMILES	LANA-nucl inh	Ab BasE inh
CCn1nc(-c2ccccc2)nc2c(=O)n(C)c(=O)nc1-2	-9.3*	7.5
O=c1c2ccccc2nc(Sc2ncccn2)n1-c1ccc(OC(F)F)cc1	.	0.5
O=C1NC(=O)C(=Cc2cn(CCOc3ccc4c(c3)OCO4)c3ccccc23)C(=O)N1	.	0.6
C=C1[C@@H](O)C2O[C@]3(CCC(/C=C/[C@@H](C)[C@@H]4CC(C)=C[C@@]5(O[C@H](C[C@@](C)(O)C(=O)O)CCC5O)O4)O3)CCC2O[C@@H]1C(O)C[C@H](C)C1O[C@@]2(CCCCO2)CC[C@H]1C (stereo partly specified)	.	0.7
Cc1cccc(CN2CCN(C(=O)COc3ccccc3)CC2)c1	-0.152	-0.6
N#Cc1c(N)[n+]([O-])c2ccccc2[n+]1[O-]	-8.29*	1.4
CCOc1cc(C=C2C(=O)NC(=O)NC2=O)cc(Cl)c1O	-2.4*	0.8
C=C1CC23C[C@@H]4CN5C[C@]6(C)C[C@H](OC(C)=O)C[C@@]7(C2[C@H](O)[C@@H]1C(O)C3(O)C57)C46 (stereo partly specified)	0.522	-2.7
Cc1ccc(NP(C(C)C)C(C)C)nc1	0.347	2.9
